Experimental data reported in ChEMBL document CHEMBL1799938, “Synthesis and identification of new 4-arylidene curcumin analogues as potential anticancer agents targeting nuclear factor-κB signaling pathway” (J Med Chem, 2010).
Calls of active or inactive are those of the source. The rule behind the calls is not given here.

What was measured:
A549 [1] = test: Growth inhibition of human A549 cells after 48 hrs by sulforhodamine B assay; format: functional; details: A549, 48 h
[2] = (§1) Inhibition of TNF-alpha-induced NFkappaB nuclear translocation in human A549 cells preincubated for 30 mins before TNFalpha challenge and measured 30 post TNFalpha challenge by fluorescence method; format: cell-based
A549 [3] = test: Growth inhibition of human A549 cells after 72 hrs by alamar blue method; format: functional; details: A549, 72 h
Summary of the method: (§2)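 Cells kept in RPMI with 10% FBS and penicillin/streptomycin at 37°C, 5% CO2. Plated in 384-well format, dosed the next day, then incubated 72 hr before Alamar Blue read-out. GI50 is the concentration lowering viability by 50% versus solvent-vehicle control cells at the end of incubation.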

[4] = Growth inhibition of human NCI-H1944 cells after 72 hrs by alamar blue method; format: functional; details: NCI-H1944, 72 h; summary of the method: as §2
NCI-H460 = test: Growth inhibition of human H460 cells after 72 hrs by alamar blue method; format: functional; details: NCI-H460, 72 h; summary of the method: as §2
NCI-H157 = test: Growth inhibition of human NCI-H157 cells after 72 hrs by alamar blue method; format: functional; details: NCI-H157, 72 h; summary of the method: as §2
[5] = target: T1, Inhibitor of NF-kappa-B kinase (IKK) (Homo sapiens, UniProt O14920+O15111+Q9Y6K9); test: Inhibition of IKK in human A549 cells assessed as inhibition of TNF-alpha-induced IkappaB phosphorylation preincubated for 30 mins before TNFalpha challenge; format: cell-based
T1 sequence (O15111 whole entry, one chain of several): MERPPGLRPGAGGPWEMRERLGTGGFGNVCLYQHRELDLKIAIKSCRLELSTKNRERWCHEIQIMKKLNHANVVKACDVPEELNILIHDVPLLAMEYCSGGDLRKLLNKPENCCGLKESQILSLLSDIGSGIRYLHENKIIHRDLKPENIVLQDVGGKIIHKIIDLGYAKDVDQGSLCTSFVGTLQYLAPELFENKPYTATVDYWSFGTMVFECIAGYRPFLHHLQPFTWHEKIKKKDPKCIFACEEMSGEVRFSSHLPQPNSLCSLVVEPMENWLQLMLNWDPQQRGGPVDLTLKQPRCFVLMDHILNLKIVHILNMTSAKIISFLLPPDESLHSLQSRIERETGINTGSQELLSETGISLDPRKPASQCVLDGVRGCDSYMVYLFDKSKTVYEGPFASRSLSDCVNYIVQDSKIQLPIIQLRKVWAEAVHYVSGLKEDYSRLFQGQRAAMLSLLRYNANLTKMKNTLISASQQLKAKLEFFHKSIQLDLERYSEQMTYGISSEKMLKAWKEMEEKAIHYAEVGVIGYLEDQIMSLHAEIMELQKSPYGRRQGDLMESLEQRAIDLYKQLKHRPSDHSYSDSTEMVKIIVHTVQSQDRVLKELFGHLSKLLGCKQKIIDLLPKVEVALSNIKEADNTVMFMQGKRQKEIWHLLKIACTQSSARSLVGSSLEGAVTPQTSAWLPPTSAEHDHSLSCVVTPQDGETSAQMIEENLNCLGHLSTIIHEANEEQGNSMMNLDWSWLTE
T1 sequence (Q9Y6K9 whole entry, one chain of several): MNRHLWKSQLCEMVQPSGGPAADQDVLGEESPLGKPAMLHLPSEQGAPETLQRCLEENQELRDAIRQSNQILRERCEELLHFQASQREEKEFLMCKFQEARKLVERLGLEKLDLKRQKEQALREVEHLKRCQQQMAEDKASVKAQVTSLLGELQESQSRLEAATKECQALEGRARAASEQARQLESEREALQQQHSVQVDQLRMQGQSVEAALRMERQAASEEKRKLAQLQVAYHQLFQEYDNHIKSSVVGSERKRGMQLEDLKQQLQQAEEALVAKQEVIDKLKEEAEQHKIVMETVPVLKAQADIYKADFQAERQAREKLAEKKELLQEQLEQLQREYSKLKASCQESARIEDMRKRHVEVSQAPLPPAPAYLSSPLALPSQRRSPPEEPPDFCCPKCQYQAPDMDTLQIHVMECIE
Summary of the method: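 A549 cells pretreated 30 min with compounds before TNFα (10 ng/ml). Whole-cell NP-40 lysates prepared 7 min after TNFα, run on 12.5% SDS-PAGE and Western blotted with anti-pS32 IκB antibody. Membrane then stripped and reprobed for total IκB.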

[6] = target: T1, Inhibitor of NF-kappa-B kinase (IKK); test: Inhibition of IKK in human A549 cells assessed as inhibition of TNF-alpha-induced IkappaB degradation at 0.5 to 25 uM preincubated for 4 hrs before TNFalpha challenge measured after 20 mins by Western blot analysis; format: cell-based
Summary of the method: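 A549 cells pretreated with compounds at indicated doses, then TNFα (10 ng/ml) added for a further 20 min. Cells lysed in NP-40 buffer (1.0% NP-40, 10 mM Hepes pH 7.4, 150 mM NaCl, phosphatase and protease inhibitors). Equal lysate volumes run on 12.5% SDS-PAGE, transferred to nitrocellulose, milk-blocked, and total IκB detected by Western blot.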

[7] = target: T2, Inhibitor of nuclear factor kappa-B kinase subunit beta (Homo sapiens) (UniProt O14920); test: Inhibition of recombinant IKK-beta assessed as inhibition of incorporation of [gamma32P] to GST-IkappaBalpha after 30 mins by scintillation counting
T2 sequence (whole entry): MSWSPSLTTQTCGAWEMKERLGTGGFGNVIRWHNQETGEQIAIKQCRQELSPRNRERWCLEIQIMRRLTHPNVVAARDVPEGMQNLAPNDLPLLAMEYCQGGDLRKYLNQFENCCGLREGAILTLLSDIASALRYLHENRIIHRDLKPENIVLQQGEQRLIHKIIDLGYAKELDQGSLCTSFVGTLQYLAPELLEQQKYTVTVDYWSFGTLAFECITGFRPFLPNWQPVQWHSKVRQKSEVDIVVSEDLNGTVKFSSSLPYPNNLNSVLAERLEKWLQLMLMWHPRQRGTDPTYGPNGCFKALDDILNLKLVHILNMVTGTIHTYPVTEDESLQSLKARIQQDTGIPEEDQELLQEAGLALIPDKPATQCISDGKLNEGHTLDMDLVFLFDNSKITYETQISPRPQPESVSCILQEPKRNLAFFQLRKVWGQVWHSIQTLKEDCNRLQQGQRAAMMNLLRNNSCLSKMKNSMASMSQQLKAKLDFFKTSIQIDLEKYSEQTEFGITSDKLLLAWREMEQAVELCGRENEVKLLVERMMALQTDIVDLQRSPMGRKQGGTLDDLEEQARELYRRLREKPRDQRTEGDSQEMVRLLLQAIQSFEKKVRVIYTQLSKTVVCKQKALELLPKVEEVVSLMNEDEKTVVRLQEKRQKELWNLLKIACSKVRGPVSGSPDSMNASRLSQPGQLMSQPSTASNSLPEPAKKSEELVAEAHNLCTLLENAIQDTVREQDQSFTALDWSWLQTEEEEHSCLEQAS
Summary of the method: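 Activated recombinant IKKβ (40 ng) preincubated with compounds 30 min at room temperature in MOPS buffer pH 7.0. Reaction started with Mg-ATP mix (100 μM ATP, 15 mM MgCl2), 5 μg GST-IκBα and 0.5 μCi [γ-32P]ATP in 25 μl, run 30 min at 30°C. Stopped by boiling in SDS buffer, resolved by 12.5% SDS-PAGE, autoradiographed. Excised bands quantified by scintillation counting.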

A549 [8] = test: Anticlonogenic activity against human A549 cells assessed as inhibition of colony formation of cells treated at 0.4 uM with test compound after cell plating and every 3 days thereafter and measured on day 9 after colonies formed by SRB assay; format: functional
Summary of the method: (§3)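 A549 cells plated at 200 cells/well, incubated overnight, then exposed to compound or DMSO vehicle; medium and compound renewed every 3 days. On day 9, colonies fixed with 10% TCA for 30 min at 4°C, water-washed, SRB-stained and rinsed with 1% acetic acid. Plates scanned, colonies counted and normalized to DMSO control.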

A549 [9] = test: Anticlonogenic activity against human A549 cells assessed as inhibition of colony formation of cells treated at 4 uM with test compound after cell plating and every 3 days thereafter and measured on day 9 after colonies formed by SRB assay; format: functional, cell-based; summary of the method: as §3
A549 [10] = test: as §1; format: cell-based
A549 [11] = test: Anticlonogenic activity against human A549 cells assessed as inhibition of colony formation of cells treated at 0.2 uM with test compound after cell plating and every 3 days thereafter and measured on day 9 after colonies formed by SRB assay; format: functional; summary of the method: as §3

| Structure (SMILES) | GI50 (A549 [1]) [µM] | IC50 [2] [µM] | other results |
| --- | --- | --- | --- |
| COc1ccc(/C=C/C(=O)/C=C/c2cc(OC)c(OC)c(OC)c2)cc1OC | 1.21 | 9 | – |
| COc1cc(/C=C/C(=O)/C=C/c2sccc2C)cc(OC)c1OC | 9.31 | 24.3 | – |
| COc1cc(/C=C/C(=O)C(=CO)C(=O)/C=C/c2ccc(OC(C)=O)c(OC)c2)ccc1OC(C)=O | > 25 | 39.3 | – |
| COc1ccc(/C=C/C(=O)C(=CO)C(=O)/C=C/c2ccc(OC)cc2)cc1 | > 25 | > 40 | – |
| COc1cccc(C=C(C(=O)/C=C/c2ccc(O)c(OC)c2)C(=O)/C=C/c2ccc(O)c(OC)c2)c1 | 0.64 | 1.3 | – |
| COc1cc(C=C(C(=O)/C=C/c2ccc(O)c(OC)c2)C(=O)/C=C/c2ccc(O)c(OC)c2)ccc1O | 2 | 1 | – |
| COc1ccc(/C=C/C(=O)C(=Cc2cc(OC)c(OC)c(OC)c2)C(=O)/C=C/c2ccc(OC)cc2)cc1 | 1.12 | 3.8 | – |
| COc1ccc(/C=C/C(=O)C(=CO)C(=O)/C=C/c2ccc(OC)c(OC)c2)cc1OC | > 25 | > 40 | – |
| COc1cc(/C=C/C(=O)CC(=O)/C=C/c2ccc(O)c(OC)c2)ccc1O [CURCUMIN] | 15.2 | 9.5 | GI50 (A549 [3]): 9.44 µM; GI50 [4]: 16.2 µM; GI50 (NCI-H460): 12.1 µM; GI50 (NCI-H157): 19.2 µM; Activity (A549 [9]): Active |
| COc1ccc(OC)c(C=C(C(=O)/C=C/c2ccc(O)c(OC)c2)C(=O)/C=C/c2ccc(O)c(OC)c2)c1 | 0.67 | 1.4 | – |
| COc1ccc(C=C(C(=O)/C=C/c2ccc(OC)c(OC)c2)C(=O)/C=C/c2ccc(OC)c(OC)c2)c(OC)c1 | 0.65 | 1.7 | – |
| O=C(/C=C(O)/C=C/c1ccco1)/C=C/c1ccco1 | > 25 | > 40 | – |
| COc1ccc(/C=C/C(=O)C(=Cc2cccc(OC)c2OC)C(=O)/C=C/c2ccc(OC)c(OC)c2)cc1OC | 0.67 | 1.5 | – |
| COc1ccc(/C=C/C(=O)C(=Cc2ccc(N(C)C)cc2)C(=O)/C=C/c2ccc(OC)c(OC)c2)cc1OC | 2.62 | > 40 | – |
| Cc1ccc(/C=C/C(=O)/C=C(O)/C=C/c2ccc(C)o2)o1 | > 25 | 8.5 | – |
| COc1cc(/C=C/C(=O)/C=C/c2cc(OC)c(OC)c(OC)c2)cc(OC)c1OC | 0.55 | 7.9 | – |
| COc1ccc(/C=C/C(=O)/C=C(O)/C=C/c2ccc(OC)c(OC)c2)cc1OC [DIMETHYLCURCUMIN] | 5.8 | > 40 | – |
| COc1ccc(/C=C/C(=O)C(=Cc2ccc(F)cc2)C(=O)/C=C/c2ccc(OC)c(OC)c2)cc1OC | 0.55 | 1.1 | GI50 (A549 [3]): 0.7 µM; GI50 [4]: 0.28 µM; GI50 (NCI-H460): 0.27 µM; GI50 (NCI-H157): 0.28 µM; inhibition (A549 [10]): Dose-dependent effect; IC50 [5]: 2.2 µM; inhibition [6]: Active; inhibition [7]: Dose-dependent effect; inhibition at 0.2 µM (A549 [11]): 50% |
| COc1cc(/C=C/C(=O)C(=Cc2ccc(F)cc2)C(=O)/C=C/c2ccc(O)c(OC)c2)ccc1O | 0.78 | 2.7 | – |
| CCc1ccc(C=C(C(=O)/C=C/c2ccc(OC)c(OC)c2)C(=O)/C=C/c2ccc(OC)c(OC)c2)cc1 | 0.63 | 4.9 | – |
| COc1ccc(C=C(C(=O)/C=C/c2ccc(O)c(OC)c2)C(=O)/C=C/c2ccc(O)c(OC)c2)c(OC)c1 | 0.69 | 1 | – |
| COc1ccc(/C=C/C(=O)C(=Cc2ccc(O)c(OC)c2)C(=O)/C=C/c2ccc(OC)cc2)cc1 | 1.64 | 3 | – |
| COc1ccc(/C=C/C(=O)C(=Cc2ccc(OC)c(OC)c2)C(=O)/C=C/c2ccc(OC)cc2)cc1 | 0.93 | 3.3 | – |
| COc1ccc(/C=C/C(=O)/C=C(O)/C=C/c2ccc(OC)cc2)cc1 | > 25 | > 40 | – |
| COc1ccc(/C=C/C(=O)C(=Cc2ccc(C)o2)C(=O)/C=C/c2ccc(OC)c(OC)c2)cc1OC | 1.31 | 2.8 | – |
| COc1ccc(/C=C/C(=O)C(=Cc2cccc(F)c2)C(=O)/C=C/c2ccc(OC)c(OC)c2)cc1OC | 0.58 | 1.3 | – |

Continued, in another order:

| GI50 (A549 [1]) [µM] | IC50 [2] [µM] | Structure (SMILES) | other results |
| --- | --- | --- | --- |
| 0.42 | 1.7 | COc1cc(/C=C/C(=O)C(=Cc2cccc(OC)c2OC)C(=O)/C=C/c2ccc(O)c(OC)c2)ccc1O | GI50 (A549 [3]): 0.93 µM; GI50 [4]: 0.33 µM; GI50 (NCI-H460): 0.3 µM; GI50 (NCI-H157): 0.53 µM; IC50 [5]: 5 µM; inhibition [6]: Active; inhibition [7]: Dose-dependent effect; inhibition at 0.4 µM (A549 [8]): 50% |
| 0.53 | 1.5 | COc1ccc(OC)c(C=C(C(=O)/C=C/c2ccc(OC)c(OC)c2)C(=O)/C=C/c2ccc(OC)c(OC)c2)c1 | – |
| 0.42 | 1.4 | COc1ccc(/C=C/C(=O)C(=Cc2ccc(O)cc2)C(=O)/C=C/c2ccc(OC)c(OC)c2)cc1OC | – |
| 0.55 | 1.8 | CCc1ccc(C=C(C(=O)/C=C/c2ccc(O)c(OC)c2)C(=O)/C=C/c2ccc(O)c(OC)c2)cc1 | – |
| 0.37 | 1 | COc1ccc(C=C(C(=O)/C=C/c2cc(OC)c(OC)c(OC)c2)C(=O)/C=C/c2cc(OC)c(OC)c(OC)c2)cc1OC | – |
| 0.31 | 1.5 | COc1ccc(C=C(C(=O)/C=C/c2ccc(OC)c(OC)c2)C(=O)/C=C/c2ccc(OC)c(OC)c2)cc1OC | – |
| 0.36 | 1.4 | COc1cc(/C=C/C(=O)C(=Cc2cccc(F)c2)C(=O)/C=C/c2ccc(O)c(OC)c2)ccc1O | – |
| 0.53 | 4.8 | COc1cc(/C=C/C(=O)/C(=C/c2cc(OC)c(OC)c(OC)c2)C(C)=O)cc(OC)c1OC | – |
| 0.23 | 1.8 | COc1ccc(/C=C/C(=O)C(=Cc2cc(OC)c(OC)c(OC)c2)C(=O)/C=C/c2ccc(OC)c(OC)c2)cc1OC | – |
| 0.53 | 1 | COc1cc(C=C(C(=O)/C=C/c2ccc(OC)c(OC)c2)C(=O)/C=C/c2ccc(OC)c(OC)c2)ccc1O | GI50 (A549 [3]): 0.72 µM; GI50 [4]: 0.07 µM; GI50 (NCI-H460): 0.13 µM; GI50 (NCI-H157): 0.16 µM; IC50 [5]: 2.8 µM; inhibition [6]: Active; inhibition [7]: Dose-dependent effect; inhibition at 0.2 µM (A549 [11]): 50% |
| 0.43 | > 40 | COc1cc(/C=C/C(=O)C(=Cc2ccc(OC)c(OC)c2)C(=O)/C=C/c2ccc(O)c(OC)c2)ccc1O | – |
